According to ChEMBL document CHEMBL1123394, “Systematic synthesis and biological evaluation of alpha- and beta-D-xylofuranosyl nucleosides of the five naturally occurring bases in nucleic acids and related analogues” (J Med Chem, 1986):
≈ marks a conversion by molar mass, not a printed value.

Key:
[1] = test system: Vero; experiment: Antiviral activity was measured against Coxsackie virus B4 in african green monkey kidney (Vero B) cells.; assay type: functional; conditions: Chlorocebus sabaeus
Summary of the method: (§1)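 Inhibition of virus-induced cytopathogenicity scored in cell culture monolayers. Test compounds dissolved in growth medium at 100, 10, or 1 μg/mL or less.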

[2] = test system: Vero; experiment: Antiviral activity was measured against forest virus in african green monkey kidney (Vero B) cells.; assay type: functional; conditions: Chlorocebus sabaeus; summary of the method: as §1
[3] = test system: WI-38; experiment: Antiviral activity was measured against Rhino virus-9 in human diploid (WI-38) cells.; assay type: functional; summary of the method: as §1
[4] = Antiviral activity was measured against Herpes simplex virus (HSV-1 KOS) in rabbit kidney cells.; assay type: functional; conditions: Oryctolagus cuniculus
Summary of the method: (§2)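 Inhibition of virus-induced cytopathogenicity in cell culture. Compounds were dissolved in growth medium at 100, 10 or 1 μg/mL or less.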

[5] = test system: Vero; experiment: Antiviral activity was measured against Reo virus-1 in african green monkey kidney (Vero B) cells.; assay type: functional; conditions: Chlorocebus sabaeus; summary of the method: as §1
[6] = Antiviral activity was measured against Herpes simplex virus (HSV-2 G) in rabbit kidney cells.; assay type: functional; conditions: Oryctolagus cuniculus; summary of the method: as §1
[7] = Concentration required for microscopically detectable alteration of the normal cell morphology in PRK cells.; assay type: functional; conditions: Oryctolagus cuniculus
Summary of the method: (§3)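 Host-cell morphology inspected microscopically for detectable alteration, with compounds in growth medium at up to 200 or 400 μg/mL.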

[8] = Antiviral activity was measured against vesicular stomatitis virus in rabbit kidney cells.; assay type: functional; conditions: Oryctolagus cuniculus; summary of the method: as §2
[9] = test system: Vero; experiment: Concentration required for microscopically detectable alteration of the normal cell morphology in Vero B cells.; assay type: functional; conditions: Chlorocebus sabaeus; summary of the method: as §3
[10] = test system: WI-38; experiment: Antiviral activity was measured against Rhino virus-1A in human diploid (WI-38) cells.; assay type: functional; summary of the method: as §1
[11] = test system: HeLa; experiment: Antiviral activity was measured against vesicular stomatitis virus in HeLa cells.; assay type: functional; conditions: Homo sapiens; summary of the method: as §2
[12] = Antiviral activity was measured against vaccinia virus in rabbit kidney cells.; assay type: functional; conditions: Oryctolagus cuniculus; summary of the method: as §2
[13] = test system: Vero; experiment: Antiviral activity was measured against Sindbis virus in african green monkey kidney (Vero B) cells.; assay type: functional; conditions: Chlorocebus sabaeus; summary of the method: as §1
[14] = test system: WI-38; experiment: Concentration required for microscopically detectable alteration of the normal cell morphology in Wi-38 cells.; assay type: functional; conditions: Homo sapiens; summary of the method: as §3
[15] = test system: HeLa; experiment: Concentration required for microscopically detectable alteration of the normal cell morphology in HeLa cells.; assay type: functional; conditions: Homo sapiens; summary of the method: as §3
[16] = test system: HeLa; experiment: Antiviral activity was measured against Coxsackie virus B4 in HeLa cells.; assay type: functional; conditions: Homo sapiens; summary of the method: as §2
[17] = test system: Vero; experiment: Antiviral activity was measured against Parainfluenza virus-3 in african green monkey kidney (Vero B) cells.; assay type: functional; conditions: Chlorocebus sabaeus; summary of the method: as §1
[18] = Concentration required to reduce RNA synthesis in primary rabbit kidney cells using [3H-5]-Urd incorporation; assay type: functional; conditions: Oryctolagus cuniculus, read-out: ID50 (the source's name)
Summary of the method: (§4)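 Primary rabbit kidney cells with compounds in growth medium at 100, 10, or 1 μg/mL or less. Cell number and incorporation of [3H-methyl]dThd (DNA), [3H-5]Urd (RNA) or [3H2-4,5]leucine (protein) measured. ID50 taken as the dose giving 50% reduction in cell number or in DNA, RNA or protein synthesis.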

[19] = Concentration required to reduce DNA synthesis in primary rabbit kidney cells using [3H-Methyl]-dThd incorporation; assay type: functional; conditions: Oryctolagus cuniculus, read-out: ID50 (the source's name); summary of the method: as §4
[20] = Antiviral activity was measured against Vaccinia virus in rabbit kidney cells.; assay type: functional; conditions: Oryctolagus cuniculus; summary of the method: as §2
[21] = dose required to reduce primary rabbit kidney cell growth; assay type: functional; conditions: Oryctolagus cuniculus, read-out: ID50 (the source's name); summary of the method: as §4
[22] = test system: Mus musculus; experiment: Efficacy expressed as number of surviving mice infected with herpetic encephalitis at dose of 0 mg/kg; assay type: functional
[23] = Number of living cells on the proliferation of mouse myeloma cells SP2 was measured at concentration 100 ug/mL at 96 h.; assay type: functional
Summary of the method: (§5)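 Mouse myeloma SP2 cells seeded at 123 × 10^3 cells and exposed to compound at 1, 10 or 100 μg/mL in growth medium. Living cells counted at 0, 48 and 96 h alongside untreated controls.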

[24] = test system: Mus musculus; experiment: Efficacy expressed as number of surviving mice infected with herpetic encephalitis at dose of 150 mg/kg; T is Toxic; assay type: functional, organism-based; parameters: dose 150 mg/kg
[25] = species on record: Mus musculus; experiment: Efficacy expressed as number of surviving mice infected with herpetic encephalitis at dose of 75 mg.kg; assay type: functional
Summary of the method: (§6)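 Young mice (10 g) were inoculated intracerebrally with 0.03 mL of herpes simplex virus suspension containing ca. 4 CCID50. Compound was given at 75 or 150 mg/kg per day as two daily intraperitoneal injections for 4 days. Read-out was the number of surviving mice.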

[26] = Concentration required to reduce protein synthesis in primary rabbit kidney cells usingi [3H2-4,5]leucine incorporation; assay type: functional; conditions: Oryctolagus cuniculus, read-out: ID50 (the source's name); summary of the method: as §4
[27] = Number of living cells on the proliferation of mouse myeloma cells SP2 was measured at concentration 100 ug/mL at 0h.; assay type: functional; summary of the method: as §5
[28] = Number of living cells on the proliferation of mouse myeloma cells SP2 was measured at concentration 100 ug/mL at 48 hr.; assay type: functional; summary of the method: as §5
[29] = Antiviral activity was measured against Vesicular stomatitis virus in rabbit kidney cells.; assay type: functional; conditions: Oryctolagus cuniculus; summary of the method: as §2
[30] = test system: Mus musculus; experiment: Toxicity of compound against mice was determined at a concentration of 750 mg/kg; assay type: organism-based; parameters: dose 750 mg/kg; conditions: in vivo
Summary of the method: (§7)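 Swiss mice (20-24 g) received a single intraperitoneal dose of 100-2,000 mg/kg. Compound was suspended in distilled water containing 0.2 g Tween 80 and 0.2 g (carboxymethyl)cellulose per 100 mL. Mice were followed for 14 days for acute toxicity.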

[31] = test system: Mus musculus; experiment: Toxicity of compound against mice was determined at a concentration of 2000 mg/kg; assay type: organism-based; parameters: dose 2000 mg/kg; conditions: in vivo; summary of the method: as §7
[32] = test system: Mus musculus; experiment: Efficacy expressed as number of surviving mice infected with herpetic encephalitis at dose of 150 mg/kg; assay type: functional; summary of the method: as §6
[33] = test system: Mus musculus; experiment: Toxicity of compound against mice was determined at a concentration of 100 mg/kg; assay type: organism-based; parameters: dose 100 mg/kg; conditions: in vivo; summary of the method: as §7
[34] = Dose required to reduce primary rabbit kidney cell growth; assay type: functional; conditions: Oryctolagus cuniculus, read-out: ID50 (the source's name); summary of the method: as §4
[35] = test system: Mus musculus; experiment: Toxicity of compound against mice was determined at a concentration of 1200 mg/kg; assay type: organism-based; parameters: dose 1200 mg/kg; conditions: in vivo; summary of the method: as §7
[36] = test system: Mus musculus; experiment: Toxicity of compound against mice was determined at a concentration of 250 mg/kg; assay type: organism-based; parameters: dose 250 mg/kg; conditions: in vivo; summary of the method: as §7

Row | Compound | MCC [1] | MCC [2] | MCC [3] | MCC [4] | MCC [5] | MCC [6] | MCC [7] | MCC [8] | MCC [9] | MCC [10] | MCC [13] | MCC [14] | MCC [15] | MCC [16] | MCC [17] | MCC [20] | other results
1 | Nc1ncnc2c1ncn2C[C@H](O)CO [(S)-DHPA] | 100 µg/mL | > 400 µg/mL | > 400 µg/mL | > 400 µg/mL | 100 µg/mL | > 400 µg/mL | > 400 µg/mL | 20 µg/mL | > 400 µg/mL | 150 µg/mL | > 400 µg/mL | > 400 µg/mL | > 400 µg/mL | > 400 µg/mL | > 400 µg/mL |  | MCC [11]: 70 µg/mL; MCC [12]: 20 µg/mL
2 | Nc1nc(O)c2ncn([C@@H]3O[C@H](CO)[C@H](O)[C@H]3O)c2n1 | > 400 µg/mL | > 400 µg/mL | > 400 µg/mL | 70 µg/mL | > 400 µg/mL | 70 µg/mL | > 200 µg/mL |  | > 400 µg/mL | > 400 µg/mL | > 400 µg/mL | > 400 µg/mL | 400 µg/mL | > 200 µg/mL | > 400 µg/mL | 10 µg/mL | IC50 [18]: 61 µg/mL (≈ 215 µM); IC50 [19]: 71 µg/mL (≈ 251 µM); IC50 [21]: 62 µg/mL (≈ 219 µM); Efficacy [22]: 0 mg/kg; No. of living cells [23]: 0; Efficacy [24]: Toxic; Efficacy [25]: 3 mg/kg; IC50 [26]: 148 µg/mL (≈ 523 µM); No. of living cells [27]: 0.123; No. of living cells [28]: 0.024; MCC [29]: > 200 µg/mL
3 | Nc1nc(O)c2c(n1)[nH]c[n+]2C1O[C@H](CO)[C@H](O)[C@H]1O (stereo partly drawn) | > 200 µg/mL | > 200 µg/mL | > 200 µg/mL | > 400 µg/mL | > 200 µg/mL | > 400 µg/mL | > 400 µg/mL |  | 400 µg/mL | > 200 µg/mL | > 200 µg/mL | > 400 µg/mL | > 400 µg/mL | > 400 µg/mL | > 200 µg/mL |  | 
4 | Nc1nccc2c1ncn2[C@@H]1C[C@H](CO)[C@@H](O)[C@H]1O [3-DEAZAARISTEROMYCIN A] | 0.7 µg/mL | > 400 µg/mL | > 400 µg/mL | > 400 µg/mL | 2 µg/mL | > 400 µg/mL | > 400 µg/mL | 0.7 µg/mL | ≥ 400 µg/mL | > 400 µg/mL | > 400 µg/mL | > 400 µg/mL | ≥ 400 µg/mL | > 400 µg/mL | 0.2 µg/mL |  | MCC [11]: 2 µg/mL; MCC [12]: 2 µg/mL
5 | O=c1ccn(C2O[C@H](CO)[C@H](O)[C@H]2O)c(=O)[nH]1 (stereo partly drawn) | > 400 µg/mL | > 400 µg/mL | > 400 µg/mL | 300 µg/mL | > 400 µg/mL | 300 µg/mL | > 400 µg/mL | > 200 µg/mL | > 400 µg/mL | > 400 µg/mL | > 400 µg/mL | > 400 µg/mL | > 400 µg/mL | > 400 µg/mL | > 400 µg/mL | 150 µg/mL | 
6 | NC(=O)c1ncn([C@H]2O[C@H](CO)[C@H](O)[C@H]2O)c1N | > 300 µg/mL | > 400 µg/mL | > 400 µg/mL | > 400 µg/mL | > 400 µg/mL | > 400 µg/mL | > 400 µg/mL |  | > 400 µg/mL | > 400 µg/mL | > 400 µg/mL | > 400 µg/mL | > 400 µg/mL | > 400 µg/mL | > 400 µg/mL |  | 
7 | Nc1ccn([C@@H]2O[C@H](CO)[C@H](O)[C@H]2O)c(=O)n1 | > 100 µg/mL | > 200 µg/mL | > 400 µg/mL | 20 µg/mL | > 100 µg/mL | 20 µg/mL | > 200 µg/mL |  | > 200 µg/mL | > 400 µg/mL | > 40 µg/mL | 400 µg/mL | 200 µg/mL | > 100 µg/mL | > 100 µg/mL | 20 µg/mL | No. of dead mice [30]: 0; No. of dead mice [31]: 1; IC50 [18]: 60 µg/mL (≈ 247 µM); IC50 [19]: 84 µg/mL (≈ 345 µM); Efficacy [22]: 0 mg/kg; No. of living cells [23]: 0; Efficacy [32]: 2 mg/kg; No. of dead mice [33]: 0; Efficacy [25]: 1 mg/kg; IC50 [34]: 72 µg/mL (≈ 296 µM); No. of dead mice [35]: 0; No. of living cells [28]: 0.056; No. of dead mice [36]: 0; MCC [29]: > 100 µg/mL
